Published values gathered from unrelated publications.
Compare with care: the assays were run in different laboratories.
Target: Phosphatidylinositol 4,5-bisphosphate 3-kinase catalytic subunit beta isoform (PIK3CB, Homo sapiens, UniProt P42338)

| SMILES | test | test system | conditions | endpoint | value |
| --- | --- | --- | --- | --- | --- |
| CNc1cc(Oc2cc(C(=O)Nc3cc(N4CCN(C)CC4)cc(C(F)(F)F)c3)ccc2C)ncn1 | target engagement in cells, inhibitor, chemoproteomics | Huh-7 | 1 µM | inhibition | -11.6% |
| CCCCNc1ncc2c(-c3ccc(F)cc3)nn(C[C@H]3CC[C@H](N)CC3)c2n1 | target engagement in cells, inhibitor, chemoproteomics | – | 20 mM | inhibition | 16.7% |
| CCOCCn1cc(C(=O)Nc2ccc(-n3nc(-c4cccnc4)cc3C(F)(F)F)cn2)ccc1=O | cell-free assay, competition with immobilised ligand | – | 1 µM | remaining binding | 82% |
| Cc1ccc(C(=O)Nc2ccc(CN3CCN(C)CC3)c(C(F)(F)F)c2)cc1C#Cc1cnc2cccnn12 | enzyme activity, inhibitor | – | 23.5 nM | remaining activity | 99% |
| O=C(N1CCS(=O)(=O)CC1)N1C[C@H](c2ccc(OC(F)(F)F)cc2)C[C@H](c2nc(C3CC3)no2)C1 | cell-free assay, competition with immobilised ligand | – | 1 µM | remaining binding | 66% |
| COc1cccc2c(NCc3ccccc3)nc(-n3c(N)nc4ccccc43)nc12 | target engagement in cells, inhibitor, chemoproteomics | – | 20 mM | inhibition | 5.6% |
| COc1cc(-c2cc(-c3ccc(N4CCNCC4)cc3)cnc2C)cc(OC)c1OC | enzyme activity, inhibitor | – | 1 µM | inhibition | 6% |
| CS(=O)(=O)Nc1cc(-c2ccc3ncnc(Nc4ccc(F)c(Cl)c4)c3c2)cnc1Cl | enzyme activity, inhibitor, FRET | – | 10 µM | inhibition | 90 to 100% |
| Nc1ncnc2occ(-c3ccc(NC(=O)Nc4cc(C(F)(F)F)ccc4F)cc3)c12 | cell-free assay, inhibitor | – | 20 µM | remaining signal | 86% |
